Test results taken from ChEMBL document CHEMBL3227917, “Structure-activity relationships of dimeric Catharanthus alkaloids. 2. Experimental antitumor activities of N-substituted deacetylvinblastine amide (vindesine) sulfates” (J Med Chem, 1979).

Legend:
[1] = Antitumor activity against mouse P388/VCR/I/63 cells allografted in Dublin-CDF1 mouse assessed as day of host death at 2.0 mg/kg, ip administered on days 1, 5 and 9 (reference value: 10 days); type: functional; conditions: route intraperitoneal
[2] = test system: P388/S; assay: Antitumor activity against mouse P388/S cells allografted in CD2F1 mouse assessed as increase in host lifespan at 0.648 mg/kg, ip administered on days 1, 5 and 9; type: functional; conditions: route intraperitoneal
Method in brief: (§1)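 Groups of eight male CD2F1 mice bearing P388 leukemia, run at NCI. Sulfate salts given ip on days 1, 5 and 9. Read-out is percent increase in lifespan.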

[3] = test system: Mus musculus; assay: Toxicity in DBA2 mouse allografted with mouse P1534 cells at 0.40 mg/kg, ip administered daily for 8 to 10 days; type: organism-based; parameters: dose 0.4 mg/kg, route intraperitoneal; conditions: in vivo, 0.4 mg/kg
Method in brief: (§2)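 P1534(J) leukemia implanted sc in DBA2 mice; sulfate salts dosed ip daily for 8–10 days. Growth inhibition scored –, 0–25%; +, 26–50%; ++, 51–75%; +++, 76–100%; T, lethal to ≥5 of 10 animals per group. Average of one or more tests.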

[4] = test system: Mus musculus; assay: Toxicity in mouse assessed as body weight at 0.5 mg/kg, ip administered twice per week for 4 weeks, then three doses per week for 3 weeks and finally six doses per week for 2 weeks measured during 9-weeks (reference value: 18.5 +/- 0.5 gms); type: organism-based; parameters: dose 0.5 mg/kg, route intraperitoneal; conditions: in vivo, 1512 h
[5] = Antitumor activity against mouse Ridgway osteogenic sarcoma allografted in AKR mouse assessed as tumor growth inhibition at 0.30 mg/kg, ip administered daily for 8 to 10 days compound treatment commenced 8 days after tumor implantation; type: functional; conditions: route intraperitoneal, read-out: TGI
[6] = test system: Mus musculus; assay: Toxicity in CD2F1 mouse allografted with mouse P388/S cells at 3.00 mg/kg, ip administered on days 1, 5 and 9; type: organism-based; parameters: dose 3 mg/kg, route intraperitoneal; conditions: in vivo
[7] = Antitumor activity against mouse P388/VCR/I/63 cells allografted in Dublin-CDF1 mouse assessed as increase in host lifespan at 2.0 mg/kg, ip administered on days 1, 5 and 9; type: functional; conditions: route intraperitoneal
[8] = Antitumor activity against mouse Gardner lymphosarcoma allografted in C3H mouse assessed as tumor growth inhibition at 0.30 mg/kg, ip administered daily for 8 to 10 days; type: functional; conditions: route intraperitoneal, read-out: TGI
Method in brief: (§3)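 Gardner lymphosarcoma in C3H mice; sulfate salts unless noted, given ip daily for 8–10 days, treatment starting 8 days after tumor implantation. Tumor growth inhibition scored as –, 0–25%; +, 26–50%; ++, 51–75%; +++, 76–100%; T, lethal to ≥5 of 10 animals per group. Average of one or more tests.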

[9] = test system: CHO; assay: Mitotic arrest in CHO cells assessed as increase in cell accumulation at 0.002 ug/ml; type: functional, Cricetulus griseus
Method in brief: (§4)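 Chinese hamster ovary cells in tissue culture, scored for mitotic arrest as increase in cells in mitotic arrest over control: +++, 40–50%; ++, 15–40%; +, 10–15%; ±, 7–10%; –, 3–7%. Cytotoxicity noted separately.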

[10] = test system: P388/VCR; assay: Antitumor activity against mouse P388/VCR cells allografted in B6D2F1 mouse assessed as increase in host lifespan at 0.60 mg/kg, ip administered on days 1, 5 and 9; type: functional; conditions: dose 0.6 mg/kg; route intraperitoneal
Method in brief: (§5)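 P388/VCR leukemia in groups of 10 B6D2F1 mice, run at Lilly using the cell strain received from NCI. Sulfate salts given ip on days 1, 5 and 9. Read-out is percent increase in lifespan.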

[11] = test system: B16; assay: Antitumor activity against mouse B16 cells allografted in C57BL/6 mouse assessed as prolongation of host survival at 0.60 mg/kg, ip administered on days 1,5 and 9; type: functional; conditions: route intraperitoneal
Method in brief: (§6)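 B16 melanoma cells (10⁶ inoculum) implanted ip in C57BL/6 mice; groups of 10. Sulfate salts unless noted, given ip on days 1, 5 and 9. Single test. Survival prolongation is expressed as percent versus controls, with survivors counted on day 60. Toxic means deaths of ≥5 of 10 animals before the first control death.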

[12] = test system: Mus musculus; assay: Toxicity in C3H mouse allografted with mouse Gardner lymphosarcoma assessed as lethality at 0.5 mg/kg, ip administered daily for 8 to 10 days; type: organism-based; parameters: dose 0.5 mg/kg, route intraperitoneal; conditions: in vivo
Method in brief: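 Tumor-bearing mice given sulfate salts ip daily for 8–10 days; values are the average of one or more tests. Toxic means lethal to ≥5 of 10 animals per group.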

[13] = Antitumor activity against mouse Gardner lymphosarcoma allografted in C3H mouse assessed as tumor growth inhibition at 0.05 mg/kg, ip administered daily for 8 to 10 days; type: functional; conditions: route intraperitoneal, read-out: TGI; method in brief: as §3
[14] = test system: P388/VCR; assay: Antitumor activity against mouse P388/VCR cells allografted in B6D2F1 mouse assessed as increase in host lifespan at 0.90 mg/kg, ip administered on days 1, 5 and 9; type: functional; conditions: dose 0.9 mg/kg; route intraperitoneal; method in brief: as §5
[15] = test system: P388/VCR; assay: Antitumor activity against mouse P388/VCR cells allografted in CD2F1 mouse assessed as increase in host lifespan at 0.648 mg/kg, ip administered on days 1, 5 and 9; type: functional; conditions: route intraperitoneal; method in brief: as §1
[16] = test system: P388/VCR; assay: Antitumor activity against mouse P388/VCR cells allografted in CD2F1 mouse assessed as increase in host lifespan at 1.80 mg/kg, ip administered on days 1, 5 and 9; type: functional; conditions: dose 1.8 mg/kg; route intraperitoneal
Method in brief: (§7)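 Groups of eight male CD2F1 mice, tested at the NCI. Compounds were given as sulfate salts, dosed in mg/kg ip on days 1, 5 and 9. Activity was read as percent increase in lifespan against the leukemia line.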

[17] = test system: Mus musculus; assay: Toxicity in CD2F1 mouse allografted with mouse P388/VCR cells at 3.00 mg/kg, ip administered on days 1, 5 and 9; type: organism-based; parameters: dose 3 mg/kg, route intraperitoneal; conditions: in vivo
[18] = Antitumor activity against mouse P1534 cells allografted in DBA2 mouse assessed as tumor growth inhibition at 0.20 mg/kg, ip administered daily for 8 to 10 days; type: functional; conditions: route intraperitoneal, read-out: TGI; method in brief: as §2
[19] = test system: B16; assay: Antitumor activity against mouse B16 cells allografted in C57BL/6 mouse assessed as prolongation of host survival at 1.20 mg/kg, ip administered on days 1,5 and 9; type: functional; conditions: route intraperitoneal; method in brief: as §6
[20] = Antitumor activity against mouse Ridgway osteogenic sarcoma allografted in AKR mouse assessed as tumor growth inhibition at 0.40 mg/kg, ip administered daily for 8 to 10 days compound treatment commenced 8 days after tumor implantation; type: functional; conditions: route intraperitoneal, read-out: TGI
[21] = Toxicity in iv dosed mouse assessed as lethality; type: organism-based; conditions: in vivo
[22] = Antitumor activity against mouse Ridgway osteogenic sarcoma allografted in AKR mouse assessed as tumor growth inhibition at 0.20 mg/kg, ip administered daily for 8 to 10 days compound treatment commenced 8 days after tumor implantation; type: functional; conditions: route intraperitoneal, read-out: TGI
[23] = Antitumor activity against mouse P1534 cells allografted in DBA2 mouse assessed as tumor growth inhibition at 0.25 mg/kg, ip administered daily for 8 to 10 days; type: functional; conditions: route intraperitoneal, read-out: TGI; method in brief: as §2
[24] = test system: P388/S; assay: Antitumor activity against mouse P388/S cells allografted in CD2F1 mouse assessed as increase in host lifespan at 1.80 mg/kg, ip administered on days 1, 5 and 9; type: functional; conditions: dose 1.8 mg/kg; route intraperitoneal; method in brief: as §7
[25] = Antitumor activity against mouse Ridgway osteogenic sarcoma allografted in AKR mouse assessed as tumor growth inhibition at 0.10 mg/kg, ip administered daily for 8 to 10 days compound treatment commenced 8 days after tumor implantation; type: functional; conditions: route intraperitoneal, read-out: TGI
[26] = Antitumor activity against mouse P1534 cells allografted in DBA2 mouse assessed as tumor growth inhibition at 0.30 mg/kg, ip administered daily for 8 to 10 days; type: functional; conditions: route intraperitoneal, read-out: TGI; method in brief: as §2
[27] = Antitumor activity against mouse Gardner lymphosarcoma allografted in C3H mouse assessed as tumor growth inhibition at 0.40 mg/kg, ip administered daily for 8 to 10 days; type: functional; conditions: route intraperitoneal, read-out: TGI; method in brief: as §3
[28] = test system: B16; assay: Antitumor activity against mouse B16 cells allografted in C57BL/6 mouse assessed as prolongation of host survival at 0.90 mg/kg, ip administered on days 1,5 and 9; type: functional; conditions: route intraperitoneal; method in brief: as §6
[29] = Antitumor activity against mouse Gardner lymphosarcoma allografted in C3H mouse assessed as tumor growth inhibition at 0.10 mg/kg, ip administered daily for 8 to 10 days; type: functional; conditions: route intraperitoneal, read-out: TGI; method in brief: as §3
[30] = test system: P388/S; assay: Antitumor activity against mouse P388/S cells allografted in CD2F1 mouse assessed as increase in host lifespan at 1.08 mg/kg, ip administered on days 1, 5 and 9; type: functional; conditions: route intraperitoneal; method in brief: as §1
[31] = test system: CHO; assay: Mitotic arrest in CHO cells assessed as increase in cell accumulation at 0.02 ug/ml; type: functional, Cricetulus griseus; method in brief: as §4
[32] = Antitumor activity against mouse Gardner lymphosarcoma allografted in C3H mouse assessed as tumor growth inhibition at 0.20 mg/kg, ip administered daily for 8 to 10 days; type: functional; conditions: route intraperitoneal, read-out: TGI; method in brief: as §3
[33] = test system: P388/VCR; assay: Antitumor activity against mouse P388/VCR cells allografted in B6D2F1 mouse assessed as increase in host lifespan at 1.20 mg/kg, ip administered on days 1, 5 and 9; type: functional; conditions: dose 1.2 mg/kg; route intraperitoneal; method in brief: as §5
[34] = test system: P388/VCR; assay: Antitumor activity against mouse P388/VCR cells allografted in CD2F1 mouse assessed as increase in host lifespan at 1.08 mg/kg, ip administered on days 1, 5 and 9; type: functional; conditions: route intraperitoneal; method in brief: as §1
[35] = Antitumor activity against mouse Ridgway osteogenic sarcoma allografted in AKR mouse assessed as tumor growth inhibition at 0.05 mg/kg, ip administered daily for 8 to 10 days compound treatment commenced 8 days after tumor implantation; type: functional; conditions: route intraperitoneal, read-out: TGI

Structure (SMILES): CC[C@]1(O)C[C@@H]2CN(CCc3c([nH]c4ccccc34)[C@@](C(=O)OC)(c3cc4c(cc3OC)N(C)[C@H]3[C@@](O)(C(N)=O)[C@H](O)[C@]5(CC)C=CCN6CC[C@]43[C@@H]65)C2)C1.O=S(=O)(O)O [VINDESINE SULFATE]
- Activity [1]: 20 days
- Activity [2]: 96%
- Activity [3]: Toxic
- Activity [4]: 34.9 g
- inhibition in vivo at 0.3 mg/kg [5]: 76%
- Activity [6]: Toxic
- Activity [7]: 100%
- inhibition in vivo at 0.3 mg/kg [8]: 76%
- Activity [9]: 10%
- Activity [10]: 0%
- survival at 0.6 mg/kg [11]: 117%
- Activity [12]: Toxic
- inhibition in vivo at 0.05 mg/kg [13]: 0%
- Activity [14]: 5%
- Activity [15]: 4%
- Activity [16]: -8%
- Activity [17]: Toxic
- inhibition in vivo at 0.2 mg/kg [18]: 51%
- survival at 1.2 mg/kg [19]: 155%
- inhibition in vivo at 0.4 mg/kg [20]: 76%
- LD50 [21]: 6.3 mg/kg
- inhibition in vivo at 0.2 mg/kg [22]: 51%
- inhibition in vivo at 0.25 mg/kg [23]: 76%
- Activity [24]: 138%
- inhibition in vivo at 0.1 mg/kg [25]: 0%
- inhibition in vivo at 0.3 mg/kg [26]: 76%
- inhibition in vivo at 0.4 mg/kg [27]: 76%
- survival at 0.9 mg/kg [28]: 144%
- inhibition in vivo at 0.1 mg/kg [29]: 51%
- Activity [30]: 129%
- Activity [31]: 15%
- inhibition in vivo at 0.2 mg/kg [32]: 76%
- Activity [33]: 3%
- Activity [34]: 0%
- inhibition in vivo at 0.05 mg/kg [35]: 0%
